From ChEMBL document CHEMBL3407388, “Synthesis, anticancer activity and molecular docking studies on a series of heterocyclic trans-cyanocombretastatin analogues as antitubulin agents” (2015)

Assays:
MV4-11 = experiment: Anti-leukemic activity against human MV4-11 cells assessed as cell dead after 24 to 48 hrs by annexin V-FITC/7-AAD staining-based flow cytometric analysis; type: functional; details: for CC50: read-out: LD50 (the source's name)
How it was run: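 MV4-11 cells grown in IMDM with 10% FBS, penicillin and streptomycin, seeded at 5 × 10^5/ml and treated. At 24 and 48 h they were stained with annexin V-FITC plus 1 μg/ml 7-AAD. Percent dead cells (annexin V+) was read by flow cytometry and expressed relative to the DMSO vehicle control.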

Kasumi 1 = experiment: Cytotoxicity against human Kasumi-1 cells assessed as apoptotic/dead cells after 24 to 48 hrs by annexin V-FITC/7-AAD staining-based flow cytometric analysis; type: functional
[1] = Cytotoxicity against human primary blast crisis phase of chronic myeloid leukemia cells assessed as apoptotic/dead cells at 25 nM measured at 96 hrs by CD45-APC-H7/ annexin V-FITC/7-AAD staining-based flow cytometric analysis relative to control; type: functional, Leukemia cell
How it was run: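 Thawed cryopreserved primary blast-crisis CML cells were treated and read at 24, 48 and 96 h time-points. Staining used CD45-APC-H7, annexin V-FITC and 7-AAD. Apoptotic/dead cells were scored by flow cytometry as percent annexin V+ blasts, normalized to the DMSO control.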

THP-1 = experiment: Cytotoxicity against human THP1 cells assessed as apoptotic/dead cells after 24 to 48 hrs by annexin V-FITC/7-AAD staining-based flow cytometric analysis; type: functional
Leukemia cell = experiment: Cytotoxicity against human primary blast crisis phase of chronic myeloid leukemia cells assessed as apoptotic/dead cells at 25 to 200 nM by CD45-APC-H7/ annexin V-FITC/7-AAD staining-based flow cytometric analysis; type: functional; details: TDE = time-dependent effect
How it was run: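 Cryopreserved primary blast-crisis CML samples, obtained with informed consent and IRB approval, were thawed, cultured and treated with the indicated doses. At 48 h they were stained with CD45-APC-H7, then annexin V-FITC and 7-AAD. Percent annexin V+ blasts by flow cytometry, normalized to the DMSO control.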

MOLM-13 = experiment: Cytotoxicity against human MOLM13 cells assessed as apoptotic/dead cells after 24 to 48 hrs by annexin V-FITC/7-AAD staining-based flow cytometric analysis; type: functional
[2] = (§1) Cytotoxicity against human KCL22 cells assessed as apoptotic/dead cells after 24 to 48 hrs by annexin V-FITC/7-AAD staining-based flow cytometric analysis; type: functional; details: KCL-22, read-out: LD50 (the source's name)
KCL-22 = experiment: as §1; type: functional
K562 = experiment: Cytotoxicity against human K562 cells assessed as apoptotic/dead cells after 24 to 48 hrs by annexin V-FITC/7-AAD staining-based flow cytometric analysis; type: functional
[3] = (§2) Cytotoxicity against human HL60 cells assessed as apoptotic/dead cells after 24 to 48 hrs by annexin V-FITC/7-AAD staining-based flow cytometric analysis; type: functional; details: HL-60, read-out: LD50 (the source's name)
HL-60 = experiment: as §2; type: functional
Kasumi-4 = experiment: (§3) Cytotoxicity against human Kasumi-4 cells assessed as apoptotic/dead cells after 24 to 48 hrs by annexin V-FITC/7-AAD staining-based flow cytometric analysis; type: functional
[4] = as §3; type: functional; details: read-out: LD50 (the source's name)
TF-1 = experiment: (§4) Cytotoxicity against human TF1 cells assessed as apoptotic/dead cells after 24 to 48 hrs by annexin V-FITC/7-AAD staining-based flow cytometric analysis; type: functional
[5] = as §4; type: functional; details: TF-1, read-out: LD50 (the source's name)
[6] = (§5) Cytotoxicity against human KG1 cells assessed as apoptotic/dead cells after 24 to 48 hrs by annexin V-FITC/7-AAD staining-based flow cytometric analysis; type: functional; details: KG-1, read-out: LD50 (the source's name)
KG-1 = experiment: as §5; type: functional
Tubulin (Homo sapiens) = Tubulin (Homo sapiens) (UniProt P68371+Q9H4B7+P0DPH7+P68366+Q13509+Q71U36+P04350+Q3ZCM7+P07437+P68363+Q9BQE3+Q6PEY2+Q13885+Q9BVA1+Q9BUF5); experiment: Inhibition of tubulin polymerization in human MV4-11 cells at 50 nM after 2 hrs by immunoblot analysis relative to control; type: cell-based
How it was run: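 MV4-11 AML cells were exposed for 2 h to 25, 50 or 100 nM compound. Free tubulin (supernatant) and polymerized tubulin (pellet) were separated and detected by anti-tubulin immunoblot.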

[7] = (§6) Cytotoxicity against human MLL-ENL cells assessed as apoptotic/dead cells after 24 to 48 hrs by annexin V-FITC/7-AAD staining-based flow cytometric analysis; type: functional; details: read-out: LD50 (the source's name)
Homo sapiens = species: Homo sapiens; experiment: as §6; type: functional
TUR = experiment: Cytotoxicity against human TUR cells assessed as apoptotic/dead cells after 24 to 48 hrs by annexin V-FITC/7-AAD staining-based flow cytometric analysis; type: functional
[8] = read-out: LD50 (the source's name)

Question: With COc1ccc(/C(C#N)=C/c2cc3ccccc3s2)cc1OC as the compound, how does the CC50 (MV4-11) read?
Answer: 6060 nM

Question: With COc1cc(/C(C#N)=C/c2csc3ccccc23)cc(OC)c1OC as the compound, how does the Activity (MV4-11) read?
Answer: Dose-dependent effect

Question: And the CC50 (MV4-11)?
Answer: 180 nM

Question: Which CC50 (MV4-11) does the source give for COc1ccc(/C(C#N)=C/c2nc3ccccc3s2)cc1OC here?
Answer: 1220 nM

Question: Which CC50 (MV4-11) does the source give for COc1cc(OC)cc(/C(C#N)=C/c2cc3ccccc3o2)c1 here?
Answer: 1170 nM

Question: For COc1cc(/C(C#N)=C/c2cc3ccccc3s2)cc(OC)c1OC, which Activity (Kasumi 1) is on record?
Answer: Dose-dependent effect

Question: What about the CC50 (Kasumi 1; [8]) of the same compound?
Answer: 151 nM

Question: What about the Activity [1] of the same compound?
Answer: >50%

Question: What about the CC50 (MV4-11) of the same compound?
Answer: 18 nM

Question: And the Activity (THP-1)?
Answer: Dose-dependent effect

Question: And the CC50 (THP-1; [8])?
Answer: 227 nM

Question: What about the Activity (Leukemia cell) of the same compound?
Answer: tde

Question: What about the Activity (MOLM-13) of the same compound?
Answer: Dose-dependent effect

Question: And the CC50 (MOLM-13; [8])?
Answer: 83 nM

Question: And the CC50 [2]?
Answer: 114 nM

Question: What about the Activity (KCL-22) of the same compound?
Answer: Dose-dependent effect

Question: And the Activity (K562)?
Answer: Dose-dependent effect

Question: And the CC50 (K562; [8])?
Answer: 99.5 nM

Question: What about the CC50 [3] of the same compound?
Answer: 120 nM

Question: What about the Activity (HL-60) of the same compound?
Answer: Dose-dependent effect

Question: And the Activity (Kasumi-4)?
Answer: Dose-dependent effect

Question: What about the CC50 [4] of the same compound?
Answer: 156 nM

Question: And the Activity (TF-1)?
Answer: Dose-dependent effect

Question: What about the CC50 [5] of the same compound?
Answer: 79.5 nM

Question: And the CC50 [6]?
Answer: 113 nM

Question: And the Activity (KG-1)?
Answer: Dose-dependent effect

Question: And the inhibition (Tubulin (Homo sapiens))?
Answer: > 50%

Question: And the CC50 [7]?
Answer: 271 nM

Question: And the Activity (Homo sapiens)?
Answer: Dose-dependent effect

Question: And the Activity (TUR)?
Answer: Dose-dependent effect

Question: And the CC50 (TUR; [8])?
Answer: 93 nM
